From ChEMBL document CHEMBL3091329, “Discovery of tetrahydroisoquinoline-based CXCR4 antagonists” (ACS Med Chem Lett, 2013)

Key:
[1] = target: T1, C-X-C chemokine receptor type 4 (Homo sapiens, UniProt P61073); assay: Antagonist activity at CXCR4 in human Chem-1 cells assessed as inhibition of SDF-1alpha-mediated calcium flux preincubated for 10 mins by FLIPR assay; type: functional, cell-based
[2] = Cytotoxicity against human MAGI-CCR5 cells assessed as cell viability after 2 to 6 days by MTS assay
[3] = target: T1, C-X-C chemokine receptor type 4; assay: Ratio of IC50 for CXCR4 in human MAGI-CCR5 cells assessed as inhibition of HIV-1 3B entry to IC50 for CXCR4 in human Chem-1 cells assessed as inhibition of SDF-1alpha-mediated calcium flux; type: functional, cell-based
How it was run: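 Two IC50s taken as a ratio. The first is from blockade of HIV-1 IIIB attachment in CCR5/CXCR4-expressing HeLaCD4-LTR-β-gal (MAGI) cells, with cytotoxicity (TC50) assessed alongside. The second is from inhibition of CXCL12-induced Ca2+ flux/release in Chem-1 cells. Each assay was run in duplicate.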

T1 sequence (P61073 whole entry): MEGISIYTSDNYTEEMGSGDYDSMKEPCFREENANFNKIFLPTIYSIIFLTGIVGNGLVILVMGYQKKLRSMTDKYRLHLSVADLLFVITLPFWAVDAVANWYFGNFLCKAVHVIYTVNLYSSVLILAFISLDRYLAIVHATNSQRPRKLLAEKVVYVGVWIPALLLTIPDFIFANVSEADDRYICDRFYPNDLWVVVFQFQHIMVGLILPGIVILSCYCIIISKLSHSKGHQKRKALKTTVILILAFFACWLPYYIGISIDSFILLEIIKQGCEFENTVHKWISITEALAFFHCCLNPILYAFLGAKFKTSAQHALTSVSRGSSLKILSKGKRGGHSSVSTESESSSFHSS

CN1Cc2ccccc2C[C@@H]1CN(CCCCN)[C@H]1CCCc2cccnc21
IC50 [1]: 39 nM | CC50 ([2]; magi-ccr5): > 10000 nM

NCCCCN(C[C@H]1Cc2ccccc2CN1Cc1ccncc1)[C@H]1CCCc2cccnc21
IC50 [1]: 660 nM | CC50 ([2]; MAGI-CCR5 cells): > 10000 nM

NCCCCN(C[C@H]1Cc2ccccc2CN1Cc1cccnc1)[C@H]1CCCc2cccnc21
IC50 [1]: 350 nM | CC50 ([2]; MAGI-CCR5 cells): > 10000 nM

NCCCCN(C[C@H]1NCCc2ccccc21)[C@H]1CCCc2cccnc21
CC50 ([2]; magi-ccr5): > 30000 nM

NCCCCN(C[C@@H]1CCc2ccccc2N1)[C@H]1CCCc2cccnc21
CC50 ([2]; magi-ccr5): > 30000 nM

CN(C)CCCCN(C[C@H]1Cc2ccccc2CN1)[C@H]1CCCc2cccnc21
Ratio IC50 [3]: 2 | IC50 [1]: 8 nM | CC50 ([2]; MAGI-CCR5 cells): > 10000 nM

NCCCCN(C[C@@H]1NCCc2ccccc21)[C@H]1CCCc2cccnc21
CC50 ([2]; magi-ccr5): > 30000 nM

NC(=O)NCCCCN(C[C@H]1Cc2ccccc2CN1)[C@H]1CCCc2cccnc21
IC50 [1]: 3 nM | CC50 ([2]; magi-ccr5): > 10000 nM

NCCCCN(C[C@@H]1Cc2ccccc2CN1)[C@H]1CCCc2cccnc21
CC50 ([2]; MAGI-CCR5 cells): > 10000 nM

NCCCCN(C[C@H]1CCc2ccccc2N1)[C@H]1CCCc2cccnc21
CC50 ([2]; magi-ccr5): > 30000 nM

CN(C)C(=O)NCCCCN(C[C@H]1Cc2ccccc2CN1)[C@H]1CCCc2cccnc21
IC50 [1]: 180 nM | CC50 ([2]; magi-ccr5): > 10000 nM

CC(C)NCCCCN(C[C@H]1Cc2ccccc2CN1)[C@H]1CCCc2cccnc21
Ratio IC50 [3]: 2 | IC50 [1]: 7 nM | CC50 ([2]; MAGI-CCR5 cells): > 10000 nM

NCCCCN(C[C@H]1Cc2ccccc2CN1CC(=O)N1CCOCC1)[C@H]1CCCc2cccnc21
IC50 [1]: 570 nM | CC50 ([2]; magi-ccr5): > 10000 nM

NCCCCN(C[C@H]1Cc2ccccc2CN1Cc1cocn1)[C@H]1CCCc2cccnc21
IC50 [1]: 490 nM | CC50 ([2]; magi-ccr5): > 10000 nM

CC(C)N1Cc2ccccc2C[C@@H]1CN(CCCCN)[C@H]1CCCc2cccnc21
IC50 [1]: 140 nM | CC50 ([2]; MAGI-CCR5 cells): > 10000 nM

CC(=O)NCCCCN(C[C@H]1Cc2ccccc2CN1)[C@H]1CCCc2cccnc21
IC50 [1]: 4 nM | CC50 ([2]; magi-ccr5): > 10000 nM

NCCCCN(C[C@H]1Cc2ccccc2CN1Cc1ccccn1)[C@H]1CCCc2cccnc21
IC50 [1]: 56 nM | CC50 ([2]; MAGI-CCR5 cells): > 10000 nM
